This is an account of results in ChEMBL document CHEMBL2311525, “Design, synthesis, and pharmacological properties of new heteroarylpyridine/heteroarylpyrimidine derivatives as CB(2) cannabinoid receptor partial agonists” (J Med Chem, 2013).

The term pKi denotes the Ki on a negative log10 scale, so that one unit is a factor of ten. As a reminder, the inhibition is how much of the control response was suppressed. Broadly, the Emax is the greatest response seen or fitted, relative to the assay's reference. Usually pEC50 stands for −log10 of the EC50, conventionally taken in molar units.

pEC50, pKi: −log10 of the molar value.

For assay [1], the target named is Cannabinoid receptor 1 (Rattus norvegicus, UniProt P20272). Briefly: Displacement of [3H]CP-55,940 from Sprague-Dawley rat brain CB1 receptor by scintillation counting analysis. A digest of the protocol:
(§1)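 Male Sprague-Dawley rat brain membranes, prepared by spinning at 2000g and then 40000g, in 50 mM Tris-HCl with 1 mM EDTA, 3 mM MgCl2 and 0.5% fatty-acid-free BSA, pH 7.4. Incubated with 1.0 nM [3H]CP-55,940, 40 μg protein/100 μL and test compound at 1 nM–10 μM. Filtered on GF/C. Ki by Cheng–Prusoff, n = 4.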
(In general: Displacement assays read how much labelled ligand stays bound in the presence of the test substance.)

In assay [2] the target is T1, Cannabinoid receptor 1 (Homo sapiens, UniProt P21554). Put plainly: Displacement of [3H]CP-55,940 from human recombinant CB1 receptor expressed in CHO cell membranes at 1 to 10000 nM after 90 mins by scintillation counting analysis. The procedure, abridged: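 Membranes from CHO cells expressing hCB1, spun at 100000g, in 50 mM Tris-HCl with 0.5% BSA, 5 mM MgCl2 and 2.5 mM EDTA, pH 7.4. Incubated with 0.5 nM [3H]CP-55,940 and compound at 1 nM–10 μM for 90 min at 30 °C. Filtered on GF/C and counted. Ki by Cheng–Prusoff, n = 4.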
T1 sequence (P21554 whole entry): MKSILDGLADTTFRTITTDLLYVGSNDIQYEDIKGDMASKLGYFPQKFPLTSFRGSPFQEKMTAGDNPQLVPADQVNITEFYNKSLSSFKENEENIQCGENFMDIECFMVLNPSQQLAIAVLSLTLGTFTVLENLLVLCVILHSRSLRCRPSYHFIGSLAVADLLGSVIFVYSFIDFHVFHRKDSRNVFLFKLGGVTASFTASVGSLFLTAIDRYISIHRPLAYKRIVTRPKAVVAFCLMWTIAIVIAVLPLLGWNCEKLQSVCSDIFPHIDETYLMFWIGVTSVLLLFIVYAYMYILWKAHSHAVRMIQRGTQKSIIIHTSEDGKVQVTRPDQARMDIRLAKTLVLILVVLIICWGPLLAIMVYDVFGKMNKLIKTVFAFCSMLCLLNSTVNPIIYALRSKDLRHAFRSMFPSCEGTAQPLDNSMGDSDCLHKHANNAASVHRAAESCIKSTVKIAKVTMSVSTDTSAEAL

Assay [3] deals with T2, Cannabinoid receptor 2 (Rattus norvegicus, UniProt Q9QZN9).
T2 sequence (Q9QZN9 whole entry): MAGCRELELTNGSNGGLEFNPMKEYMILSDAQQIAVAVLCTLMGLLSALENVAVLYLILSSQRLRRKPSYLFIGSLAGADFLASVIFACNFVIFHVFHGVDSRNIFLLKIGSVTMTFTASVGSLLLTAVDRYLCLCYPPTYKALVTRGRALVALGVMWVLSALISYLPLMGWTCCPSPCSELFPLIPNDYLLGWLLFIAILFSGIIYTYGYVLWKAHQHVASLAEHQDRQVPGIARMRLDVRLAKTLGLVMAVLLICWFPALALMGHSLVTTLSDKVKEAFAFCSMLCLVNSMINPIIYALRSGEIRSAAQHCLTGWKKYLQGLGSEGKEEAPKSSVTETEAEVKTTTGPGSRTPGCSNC
Put plainly: Displacement of [3H]CP-55,940 from Sprague-Dawley rat spleen CB2 receptor by scintillation counting analysis. The procedure, abridged: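 Male Sprague-Dawley rat spleen membranes, prepared by spinning at 2000g and then 40000g, in 50 mM Tris-HCl with 1 mM EDTA, 3 mM MgCl2 and 0.5% fatty-acid-free BSA, pH 7.4. Filtered on GF/C.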

Assay [4] addresses T3, Cannabinoid receptor 2 (Homo sapiens, UniProt P34972). Put plainly: Displacement of [3H]CP-55,940 from human recombinant CB2 receptor expressed in CHO cell membranes at 1 to 10000 nM after 60 mins by scintillation counting analysis. The procedure, abridged: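 Membranes from CHO cells expressing hCB2, spun at 100000g, in 50 mM Tris-HCl with 0.5% BSA, 5 mM MgCl2 and 1 mM EDTA, pH 7.4. Incubated with 0.5 nM [3H]CP-55,940 and compound at 1 nM–10 μM for 60 min at 30 °C. Filtered on GF/C and counted. Ki by Cheng–Prusoff, n = 4.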

Assay [5] deals with Cannabinoid receptor 1 (Rattus norvegicus) (UniProt P20272). Put plainly: Displacement of [3H]CP-55,940 from Sprague-Dawley rat brain CB1 receptor at 1 to 10000 nM by scintillation counting analysis. A digest of the protocol:
as §1

The target in assay [6] is T1, Cannabinoid receptor 1. Briefly: Displacement of [3H]CP-55,940 from human recombinant CB1 receptor expressed in CHO cell membranes after 90 mins by scintillation counting analysis.
The target in assay [7] is T3, Cannabinoid receptor 2. Put plainly: Displacement of [3H]CP-55,940 from human recombinant CB2 receptor expressed in CHO cell membranes after 60 mins by scintillation counting analysis.
The target of assay [8] is T4, Cannabinoid receptor 2 (Rattus norvegicus) (UniProt Q9QZN9).
T4 sequence (whole entry): T2 sequence (Q9QZN9 whole entry)
Briefly: Displacement of [3H]CP-55,940 from Sprague-Dawley rat spleen CB2 receptor at 1 to 10000 nM by scintillation counting analysis. The procedure, abridged: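 Male Sprague-Dawley rat spleen membranes, prepared by spinning at 2000g and then 40000g, in 50 mM Tris-HCl with 1 mM EDTA, 3 mM MgCl2 and 0.5% fatty-acid-free BSA, pH 7.4. Incubated with 0.5 nM [3H]CP-55,940, 80 μg protein/100 μL and test compound at 1 nM–10 μM. Filtered on GF/C. Ki by Cheng–Prusoff, n = 4.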

For assay [9], the species on record is Homo sapiens. Put plainly: Selectivity index, ratio of Ki for human recombinant CB1 receptor to Ki for human recombinant CB2 receptor.
Assay [10] is filed under the species Homo sapiens. Briefly: Selectivity ratio of Ki for CB1 receptor (unknown origin) to Ki for CB2 receptor (unknown origin).
Assay [11] has as its target T3, Cannabinoid receptor 2. Briefly: Agonist activity at human CB2 receptor expressed in CHO cells assessed as forskolin-stimulated [3H]cyclic-AMP accumulation by scintillation counting analysis relative to WIN 55,212-2. In kind it is functional, cell-based. A digest of the protocol: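 CHO cells stably expressing human CB2, 1 × 10^6 cells/assay, in buffered saline (10 mM MgCl2, 5 mM glucose, 5 mM HEPES, pH 7.4, 37 °C) with 0.5 mM Ro 20-1724. Preincubated 10 min at 37 °C, then tested with 1 μM forskolin. Stopped with cold 6% TCA and ether-extracted. cAMP read by [3H]cAMP competition binding to beef adrenal binding protein with charcoal separation.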

Assay [12] concerns the target T3, Cannabinoid receptor 2. Briefly: Agonist activity at human CB2 receptor expressed in CHO cells assessed as forskolin-stimulated [3H]cyclic-AMP accumulation by scintillation counting analysis. It is filed as functional, cell-based.

T3 sequence (P34972 whole entry): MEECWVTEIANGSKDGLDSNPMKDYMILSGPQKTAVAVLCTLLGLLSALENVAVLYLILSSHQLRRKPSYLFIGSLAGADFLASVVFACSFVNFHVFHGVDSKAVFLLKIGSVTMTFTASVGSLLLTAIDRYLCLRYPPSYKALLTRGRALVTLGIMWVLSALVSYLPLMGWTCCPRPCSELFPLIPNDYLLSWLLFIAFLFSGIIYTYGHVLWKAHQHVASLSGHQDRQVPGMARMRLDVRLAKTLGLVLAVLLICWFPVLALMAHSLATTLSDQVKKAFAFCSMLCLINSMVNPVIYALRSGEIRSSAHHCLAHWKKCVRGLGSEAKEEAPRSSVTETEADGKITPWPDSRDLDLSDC
Sequence of Cannabinoid receptor 1 (Rattus norvegicus, UniProt P20272) (P20272 whole entry): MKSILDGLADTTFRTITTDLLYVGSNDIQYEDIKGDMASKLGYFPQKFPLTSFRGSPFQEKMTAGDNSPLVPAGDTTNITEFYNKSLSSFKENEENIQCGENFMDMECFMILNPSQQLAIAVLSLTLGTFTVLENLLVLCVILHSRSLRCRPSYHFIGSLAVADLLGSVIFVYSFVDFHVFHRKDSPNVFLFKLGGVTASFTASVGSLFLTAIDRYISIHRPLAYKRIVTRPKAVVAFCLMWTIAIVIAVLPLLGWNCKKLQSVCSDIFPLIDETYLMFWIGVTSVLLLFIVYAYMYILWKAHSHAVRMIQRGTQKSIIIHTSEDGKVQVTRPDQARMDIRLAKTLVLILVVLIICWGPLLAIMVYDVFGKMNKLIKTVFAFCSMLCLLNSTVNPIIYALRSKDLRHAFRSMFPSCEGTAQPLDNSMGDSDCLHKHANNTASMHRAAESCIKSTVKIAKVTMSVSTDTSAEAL
Sequence of Cannabinoid receptor 1 (Rattus norvegicus) (P20272 whole entry): as above

Turning to `Cc1nn(C)c2c1c(=O)c(C(=O)NC1CCCCC1)cn2CCCCC#N`, the pKi at Cannabinoid receptor 1 [1], at Cannabinoid receptor 2 [3], on Cannabinoid receptor 1 [6] and on Cannabinoid receptor 2 [7] was below 5.00 each time. Besides, the inhibition at Cannabinoid receptor 1 [2] is 28%; at Cannabinoid receptor 2 [4], 11%; in assay [5], 25%; in assay [8] it was 5%.
Turning to `CCCCCn1cc(C(=O)NCc2ccccc2)c(=O)c2c(C)nn(C)c21`, the negative logarithm of the Ki (pKi) was below 5.00 at Cannabinoid receptor 1 [1], 5.35 at Cannabinoid receptor 2 [3], below 5.00 on Cannabinoid receptor 1 [6] and 5.44 on Cannabinoid receptor 2 [7]. For the same molecule, the inhibition at Cannabinoid receptor 1 [2] was 38%; in [5] it was 42%. In the assay listed under Homo sapiens [9], the Ratio Ki was above 2.7.
As for `CCCCCn1cc(C(=O)NC2CCCCC2)c(=O)c2c(C(C)(C)C)nn(C)c21`, the negative-log Ki (pKi) at Cannabinoid receptor 1 [1] is below 5.00; on Cannabinoid receptor 2 [3], 5.39; at Cannabinoid receptor 1 [6] it was below 5.00; on Cannabinoid receptor 2 [7], 5.45. Moreover, the inhibition at Cannabinoid receptor 1 [2] was 23%; in assay [5], 19%. Also, the Ratio Ki in the assay listed under Homo sapiens [9] is above 2.8.
In the case of `CCCCCCC(C)(C)c1cc(OC)c([C@@H]2C=C(CO)[C@H]3C[C@@H]2C3(C)C)c(OC)c1`, the Ratio Ki in the assay filed under Homo sapiens [10] came out at 400.
On to `Cc1ccc(Cn2cc(C(=O)NC3CCCCC3)c(=O)c3c(C)nn(C)c32)cc1`, for which the pKi at Cannabinoid receptor 1 [1], on Cannabinoid receptor 2 [3], on Cannabinoid receptor 1 [6] and at Cannabinoid receptor 2 [7] was below 5.00 throughout. Further, the inhibition on Cannabinoid receptor 1 [2] is 35%; at Cannabinoid receptor 2 [4], 33%; in assay [5] it was 38%; in [8] it was 29%.
As for `CCCCCn1cc(C(=O)Nc2ccc(OC)cc2)c(=O)c2c(C)nn(C)c21`, the pKi on Cannabinoid receptor 1 [1], at Cannabinoid receptor 2 [3], at Cannabinoid receptor 1 [6] and on Cannabinoid receptor 2 [7] was below 5.00 each time. In addition, the inhibition stood at 38% at Cannabinoid receptor 1 [2], 33% at Cannabinoid receptor 2 [4], 46% in assay [5] and 24% in [8].
With `CCCCCn1cc(C(=O)NC2CCCCC2)c(=O)c2c(-c3ccc(Cl)cc3)nn(C)c21`, the pKi at Cannabinoid receptor 1 [1] was below 5.00; at Cannabinoid receptor 2 [3] it was 5.30; on Cannabinoid receptor 1 [6], below 5.00; on Cannabinoid receptor 2 [7], 5.44. Besides, the inhibition stood at 22% at Cannabinoid receptor 1 [2] and 15% in [5]. The Ratio Ki in the assay filed under Homo sapiens [9] is above 2.8.
Regarding `C=CCn1cc(C(=O)NC2CCCCC2)c(=O)c2c(C)nn(C)c21`, the negative-log Ki (pKi) at Cannabinoid receptor 1 [1], at Cannabinoid receptor 2 [3], on Cannabinoid receptor 1 [6] and on Cannabinoid receptor 2 [7] was below 5.00 each time. The inhibition on Cannabinoid receptor 1 [2] was found to be 34%; on Cannabinoid receptor 2 [4] it was 42%; in [5] it was 27%; in assay [8], 46%. In addition, the Emax on Cannabinoid receptor 2 [11] is 58%. The negative-log EC50 (pEC50) on Cannabinoid receptor 2 [12] was 6.23.
For `CCCCCn1cc(C(=O)NC2CCCCC2)c(=O)c2c(-c3ccccc3)nn(C)c21`, the pKi on Cannabinoid receptor 1 [1], at Cannabinoid receptor 2 [3], on Cannabinoid receptor 1 [6] and on Cannabinoid receptor 2 [7] was below 5.00 each time. For the same molecule, the inhibition at Cannabinoid receptor 1 [2] worked out at 23%; at Cannabinoid receptor 2 [4], 1%; in [5] it was 18%; in assay [8] it was 1%.
`CCOCCn1cc(C(=O)NC2CCCCC2)c(=O)c2c(C)nn(C)c21`: the negative-log Ki (pKi) at Cannabinoid receptor 1 [1], at Cannabinoid receptor 2 [3], at Cannabinoid receptor 1 [6] and at Cannabinoid receptor 2 [7] was below 5.00 throughout. For the same molecule, the inhibition at Cannabinoid receptor 1 [2] came to 14%; on Cannabinoid receptor 2 [4] it was 1%; in assay [5] it was 10%; in assay [8], 1%.
Turning to `CCCCCn1cc(C(=O)NC2CCCCCC2)c(=O)c2c(-c3ccc(Cl)cc3)nn(C)c21`, the negative logarithm of the Ki (pKi) was below 5.00 on Cannabinoid receptor 1 [1], 5.39 at Cannabinoid receptor 2 [3], below 5.00 on Cannabinoid receptor 1 [6] and 5.55 on Cannabinoid receptor 2 [7]. In addition, the inhibition was 17% on Cannabinoid receptor 1 [2] and 12% in assay [5]. Further, the Ratio Ki in the assay listed under Homo sapiens [9] was above 3.5.
For `CCCCCn1cc(C(=O)NC23CC4CC(CC(C4)C2)C3)c(=O)c2c(C)noc21`, the pKi on Cannabinoid receptor 1 [1] was 5.83; at Cannabinoid receptor 2 [3] it was 7.59; at Cannabinoid receptor 1 [6], 5.83; at Cannabinoid receptor 2 [7], 7.68. For the same molecule, in the assay filed under Homo sapiens [9], the Ratio Ki came out at 69.9. Moreover, the Emax at Cannabinoid receptor 2 [11] turned out to be 97%. At Cannabinoid receptor 2 [12], the pEC50 is 7.08.
Turning to `CCCCCn1cc(C(=O)NC23CC4CC(CC(C4)C2)C3)c(=O)c2c(C)csc21`, the pKi is 7.78 on Cannabinoid receptor 1 [1], 8.90 on Cannabinoid receptor 2 [3], 7.86 on Cannabinoid receptor 1 [6] and 8.95 on Cannabinoid receptor 2 [7]. Also, the Ratio Ki in the assay listed under Homo sapiens [9] worked out at 12.5. Also, the Emax at Cannabinoid receptor 2 [11] is -167%. Moreover, the negative logarithm of the EC50 (pEC50) at Cannabinoid receptor 2 [12] is 7.51.
For `Cc1nn(C)c2c1c(=O)c(C(=O)NC1CCCCC1)cn2CCN1CCOCC1`, the pKi on Cannabinoid receptor 1 [1], on Cannabinoid receptor 2 [3], on Cannabinoid receptor 1 [6] and at Cannabinoid receptor 2 [7] was below 5.00 in each case. In addition, the inhibition is 16% on Cannabinoid receptor 1 [2], 36% at Cannabinoid receptor 2 [4], 13% in assay [5] and 32% in assay [8].
With `CCCCCn1cc(C(=O)NC2CCCCC2)c(=O)c2c(C)noc21`, the negative logarithm of the Ki (pKi) on Cannabinoid receptor 1 [1] is 6.73; at Cannabinoid receptor 2 [3] it was 7.42; at Cannabinoid receptor 1 [6], 6.81; on Cannabinoid receptor 2 [7] it was 8.06. In addition, the Ratio Ki in the assay listed under Homo sapiens [9] came to 17.7. Also, at Cannabinoid receptor 2 [11], the Emax was found to be 98%. The negative-log EC50 (pEC50) at Cannabinoid receptor 2 [12] was 7.84.
In the case of `CCCCCn1cc(C(=O)Nc2ccc(F)cc2)c(=O)c2c(C)nn(C)c21`, the negative logarithm of the Ki (pKi) at Cannabinoid receptor 1 [1], at Cannabinoid receptor 2 [3], at Cannabinoid receptor 1 [6] and at Cannabinoid receptor 2 [7] was below 5.00 each time. In addition, the inhibition at Cannabinoid receptor 1 [2] came to 44%; at Cannabinoid receptor 2 [4], 37%; in assay [5], 48%; in [8] it was 27%.
For the molecule `CCCCCn1cc(C(=O)NC2CCCCCC2)c(=O)c2c(-c3ccccc3)nn(C)c21`, the negative logarithm of the Ki (pKi) at Cannabinoid receptor 1 [1], at Cannabinoid receptor 2 [3], at Cannabinoid receptor 1 [6] and at Cannabinoid receptor 2 [7] was below 5.00 each time. Further, the inhibition (on Cannabinoid receptor 1 [2]; on Cannabinoid receptor 2 [4]; in assay [5]; in assay [8]) was 1% in each case.
